# Laboratory results published in ChEMBL document CHEMBL4689842, “EUbOPEN Chemogenomics Library wave 1” (2021).
# System: U2OS
# Experiment: Multiplex assay against U2OS
# Format: toxicity, cell-based
# Conditions: human
# Summary of the method: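 Cells stained live at seeding with Hoechst33342, BioTracker Green Microtubule Cytoskeleton Dye, MitoTracker Red and Annexin V Alexa Fluor 680 were imaged on a CQ1 microscope at 37°C and 5% CO2 after compound addition. Their classification by CellPathfinder machine-learning gating ran from Hoechst high-intensity objects versus normal cells, to healthy, pyknosed or fragmented nuclei among normal cells, to mitotic or apoptotic among pyknosed cells. Tubulin, mitochondrial-mass and membrane-permeability phenotypes are per cents of healthy-nucleus cells.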
# [1] = 12 h, 1 µM, compound concentration 1 uM, replicate 1
# [2] = 12 h, 1 µM, compound concentration 1 uM, replicate 2
# [3] = 12 h, 10 µM, compound concentration 10 uM, replicate 1
# [4] = 12 h, 10 µM, compound concentration 10 uM, replicate 2
# [5] = 24 h, 1 µM, compound concentration 1 uM, replicate 1
# [6] = 24 h, 1 µM, compound concentration 1 uM, replicate 2
# [7] = 24 h, 10 µM, compound concentration 10 uM, replicate 1
# [8] = 24 h, 10 µM, compound concentration 10 uM, replicate 2
# [9] = 48 h, 1 µM, compound concentration 1 uM, replicate 1
# [10] = 48 h, 1 µM, compound concentration 1 uM, replicate 2
# [11] = 48 h, 10 µM, compound concentration 10 uM, replicate 1
# [12] = 48 h, 10 µM, compound concentration 10 uM, replicate 2
compound,measurement,setting,value
CNC(=O)Nc1ccc(-c2nc(N3CC4CCC(C3)O4)c3cnn(C4CCC5(CC4)OCCO5)c3n2)cc1,Population Apoptotic (%),[1],22%
same,Population Fragmented Nuclei (%),[1],24%
same,Population Healthy Nuclei (%),[1],59%
same,Population Hoechst High Intensity Objects (%),[1],13%
same,Population Membrane Permeable-Phenotype (%),[1],5%
same,Population Mitochondria Different-Phenotype (%),[1],11%
same,Population Mitotic Cells (%),[1],77%
same,Population Normal (%),[1],86%
same,Population Pyknosed Nuclei (%),[1],15%
same,Population Tubulin-Different-Phenotype (%),[1],26%
same,Total Cell Count,[1],90
same,Population Apoptotic (%),[2],0%
same,Population Fragmented Nuclei (%),[2],28%
same,Population Healthy Nuclei (%),[2],55%
same,Population Hoechst High Intensity Objects (%),[2],10%
same,Population Mitochondria Different-Phenotype (%),[2],13%
same,Population Mitotic Cells (%),[2],100%
same,Population Normal (%),[2],89%
same,Population Pyknosed Nuclei (%),[2],16%
same,Population Tubulin-Different-Phenotype (%),[2],18%
same,Total Cell Count,[2],54
same,Population Apoptotic (%),[3],40%
same,Population Fragmented Nuclei (%),[3],26%
same,Population Healthy Nuclei (%),[3],31%
same,Population Hoechst High Intensity Objects (%),[3],13%
same,Population Membrane Permeable-Phenotype (%),[3],11%
same,Population Mitochondria Different-Phenotype (%),[3],88%
same,Population Mitotic Cells (%),[3],59%
same,Population Normal (%),[3],87%
same,Population Pyknosed Nuclei (%),[3],42%
same,Population Tubulin-Different-Phenotype (%),[3],96%
same,Total Cell Count,[3],66
same,Population Apoptotic (%),[4],25%
same,Population Fragmented Nuclei (%),[4],13%
same,Population Healthy Nuclei (%),[4],54%
same,Population Hoechst High Intensity Objects (%),[4],6%
same,Population Membrane Permeable-Phenotype (%),[4],36%
same,Population Mitochondria Different-Phenotype (%),[4],75%
same,Population Mitotic Cells (%),[4],75%
same,Population Normal (%),[4],93%
same,Population Pyknosed Nuclei (%),[4],32%
same,Total Cell Count,[4],107
same,Population Apoptotic (%),[5],30%
same,Population Fragmented Nuclei (%),[5],28%
same,Population Healthy Nuclei (%),[5],52%
same,Population Hoechst High Intensity Objects (%),[5],19%
same,Population Membrane Permeable-Phenotype (%),[5],0%
same,Population Mitochondria Different-Phenotype (%),[5],14%
same,Population Mitotic Cells (%),[5],70%
same,Population Normal (%),[5],80%
same,Population Pyknosed Nuclei (%),[5],18%
same,Population Tubulin-Different-Phenotype (%),[5],14%
same,Total Cell Count,[5],98
same,Population Apoptotic (%),[6],25%
same,Population Fragmented Nuclei (%),[6],19%
same,Population Healthy Nuclei (%),[6],64%
same,Population Hoechst High Intensity Objects (%),[6],18%
same,Population Membrane Permeable-Phenotype (%),[6],8%
same,Population Mitochondria Different-Phenotype (%),[6],6%
same,Population Mitotic Cells (%),[6],75%
same,Population Normal (%),[6],81%
same,Population Pyknosed Nuclei (%),[6],16%
same,Population Tubulin-Different-Phenotype (%),[6],23%
same,Total Cell Count,[6],55
same,Population Apoptotic (%),[7],51%
same,Population Fragmented Nuclei (%),[7],25%
same,Population Healthy Nuclei (%),[7],35%
same,Population Hoechst High Intensity Objects (%),[7],10%
same,Population Membrane Permeable-Phenotype (%),[7],10%
same,Population Mitochondria Different-Phenotype (%),[7],89%
same,Population Mitotic Cells (%),[7],48%
same,Population Normal (%),[7],90%
same,Population Pyknosed Nuclei (%),[7],38%
same,Population Tubulin-Different-Phenotype (%),[7],93%
same,Total Cell Count,[7],66
same,Population Apoptotic (%),[8],41%
same,Population Fragmented Nuclei (%),[8],8%
same,Population Healthy Nuclei (%),[8],42%
same,Population Hoechst High Intensity Objects (%),[8],6%
same,Population Membrane Permeable-Phenotype (%),[8],44%
same,Population Mitochondria Different-Phenotype (%),[8],84%
same,Population Mitotic Cells (%),[8],58%
same,Population Normal (%),[8],93%
same,Population Pyknosed Nuclei (%),[8],49%
same,Population Tubulin-Different-Phenotype (%),[8],96%
same,Total Cell Count,[8],90
same,Population Apoptotic (%),[9],50%
same,Population Fragmented Nuclei (%),[9],39%
same,Population Healthy Nuclei (%),[9],49%
same,Population Hoechst High Intensity Objects (%),[9],18%
same,Population Membrane Permeable-Phenotype (%),[9],3%
same,Population Mitochondria Different-Phenotype (%),[9],7%
same,Population Mitotic Cells (%),[9],50%
same,Population Normal (%),[9],81%
same,Population Pyknosed Nuclei (%),[9],11%
same,Population Tubulin-Different-Phenotype (%),[9],19%
same,Total Cell Count,[9],93
same,Population Apoptotic (%),[10],36%
same,Population Fragmented Nuclei (%),[10],14%
same,Population Healthy Nuclei (%),[10],55%
same,Population Hoechst High Intensity Objects (%),[10],14%
same,Population Membrane Permeable-Phenotype (%),[10],5%
same,Population Mitochondria Different-Phenotype (%),[10],14%
same,Population Mitotic Cells (%),[10],63%
same,Population Normal (%),[10],85%
same,Population Pyknosed Nuclei (%),[10],30%
same,Population Tubulin-Different-Phenotype (%),[10],37%
same,Total Cell Count,[10],56
same,Population Apoptotic (%),[11],64%
same,Population Fragmented Nuclei (%),[11],29%
same,Population Healthy Nuclei (%),[11],23%
same,Population Hoechst High Intensity Objects (%),[11],12%
same,Population Membrane Permeable-Phenotype (%),[11],26%
same,Population Mitochondria Different-Phenotype (%),[11],94%
same,Population Mitotic Cells (%),[11],35%
same,Population Normal (%),[11],87%
same,Population Pyknosed Nuclei (%),[11],47%
same,Population Tubulin-Different-Phenotype (%),[11],94%
same,Total Cell Count,[11],65
same,Population Apoptotic (%),[12],43%
same,Population Fragmented Nuclei (%),[12],11%
same,Population Healthy Nuclei (%),[12],29%
same,Population Hoechst High Intensity Objects (%),[12],16%
same,Population Membrane Permeable-Phenotype (%),[12],40%
same,Population Mitochondria Different-Phenotype (%),[12],80%
same,Population Mitotic Cells (%),[12],56%
same,Population Normal (%),[12],83%
same,Population Pyknosed Nuclei (%),[12],58%
same,Population Tubulin-Different-Phenotype (%),[12],93%
same,Total Cell Count,[12],74
